# Experimental data reported in ChEMBL document CHEMBL1123129, “Hypolipidemic activity of indan-1,3-dione derivatives in rodents” (J Med Chem, 1985).
# Assays:
# Rattus norvegicus [1] = test: Compound was evaluated for the hypolipidemic activity at 20 mg/kg per day orally for 14 days on lipid content in rat liver; format: functional; conditions: route oral
# How it was run: (§1)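 Male Sprague–Dawley rats were dosed orally for 14 days. Liver, small intestine and a 24-h fecal collection were lipid-extracted. Extracts were assayed for cholesterol (modified Liebermann–Burchard), triglyceride (enzymatic kit), neutral lipids, phospholipids and protein. Values are % of 1% CMC vehicle control, mean ± SD, N = 6.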
# Rattus norvegicus [2] = test: Compound was evaluated for the hypolipidemic activity at 20 mg/kg per day orally for 14 days on cholesterol content in rat feces.; format: functional; conditions: route oral; how it was run: as §1
# Mus musculus [3] = species on record: Mus musculus; test: In Vitro evaluation for the CF1 liver enzyme activity on phosphatidate phosphohydrolase at concentration 200 uM
# How it was run: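 Mouse liver enzymes assayed in vitro on 10% homogenates of CF1 male mouse liver, with test drug added at 50–200 μM. Each enzyme follows a published procedure. Protein is measured by Lowry. Activity is given as % of untreated control (X ± SD, N = 6).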
# [4] = target: T1, 3-hydroxy-3-methylglutaryl-coenzyme A reductase (Mus musculus) (UniProt Q01237); test: In Vivo effect for the hypolipidemic activity on HMG-CoA reductase in CF1 mice after 16 days of oral administration at a dose of 60 mg/kg; format: organism-based; design: dose 60 mg/kg
# T1 sequence (whole entry): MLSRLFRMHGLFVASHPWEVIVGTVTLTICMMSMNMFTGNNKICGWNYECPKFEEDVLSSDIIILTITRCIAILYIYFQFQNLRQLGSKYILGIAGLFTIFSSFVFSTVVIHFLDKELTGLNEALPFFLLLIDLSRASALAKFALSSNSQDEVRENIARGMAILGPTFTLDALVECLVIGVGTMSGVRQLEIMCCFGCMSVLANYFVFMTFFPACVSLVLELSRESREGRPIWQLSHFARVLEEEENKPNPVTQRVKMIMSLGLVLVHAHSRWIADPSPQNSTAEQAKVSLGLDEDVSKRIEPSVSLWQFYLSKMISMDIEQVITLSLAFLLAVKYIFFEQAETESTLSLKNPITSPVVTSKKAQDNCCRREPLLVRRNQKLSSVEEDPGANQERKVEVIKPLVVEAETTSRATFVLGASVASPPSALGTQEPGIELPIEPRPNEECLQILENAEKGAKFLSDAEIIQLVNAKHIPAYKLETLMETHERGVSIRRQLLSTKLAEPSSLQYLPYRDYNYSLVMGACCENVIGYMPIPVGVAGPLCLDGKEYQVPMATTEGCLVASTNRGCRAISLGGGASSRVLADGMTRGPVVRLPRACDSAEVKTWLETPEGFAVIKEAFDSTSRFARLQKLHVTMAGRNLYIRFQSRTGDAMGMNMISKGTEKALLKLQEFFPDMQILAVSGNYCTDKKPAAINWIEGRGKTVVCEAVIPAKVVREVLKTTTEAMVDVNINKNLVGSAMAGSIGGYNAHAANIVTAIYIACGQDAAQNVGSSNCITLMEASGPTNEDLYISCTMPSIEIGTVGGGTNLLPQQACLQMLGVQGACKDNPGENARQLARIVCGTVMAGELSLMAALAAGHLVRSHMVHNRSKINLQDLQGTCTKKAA
# How it was run: (§2)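 CF1 male mice are dosed orally at 10–60 mg/kg per day for 16 days, with 1% CMC as the control vehicle. Liver is homogenized at 10% in 0.25 M sucrose + 0.001 M EDTA, pH 7.2. Enzymes are assayed by literature methods, with Lowry protein. Activity is given as % of control (X ± SD, N = 6), with p from Student's t test.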
# [5] = target: T1, 3-hydroxy-3-methylglutaryl-coenzyme A reductase (Mus musculus); test: In Vitro evaluation for the CF1 liver enzyme activity on HMG-CoA reductase at concentration 100 uM
# How it was run: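 Liver was taken from CF1 male mice and made into 10% homogenates, which were incubated with test compound at 50, 100 or 200 µM. Each enzyme was assayed by its literature method, and protein was measured by Lowry. N = 6. Activity is expressed as % of untreated control ± SD.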
# Mus musculus [6] = test: Compound was evaluated for the hypolipidemic activity in CF1 male mice at a dose of 20 mg/kg orally for Serum cholesterol at 9th day; format: functional; conditions: route oral
# How it was run: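 CF1 male mice received the agent orally in 1% CMC at 10–60 mg/kg per day. Tail-vein blood was taken on days 9 and 16. Serum cholesterol was measured by modified Liebermann–Burchard on duplicate 25-µL samples, and serum triglyceride on day 16 in duplicate 50-µL samples. Values are % of vehicle control, mean ± SD, N = 6; Student's t test.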
# [7] = target: T2, Sterol O-acyltransferase 1 (Mus musculus) (UniProt Q61263); test: In Vivo effect for the hypolipidemic activity on Acyl-COA cholesterol acyltransferase in CF1 mice after 16 days of oral administration at a dose of 40 mg/kg; format: functional, organism-based; design: dose 40 mg/kg; how it was run: as §2
# T2 sequence (whole entry): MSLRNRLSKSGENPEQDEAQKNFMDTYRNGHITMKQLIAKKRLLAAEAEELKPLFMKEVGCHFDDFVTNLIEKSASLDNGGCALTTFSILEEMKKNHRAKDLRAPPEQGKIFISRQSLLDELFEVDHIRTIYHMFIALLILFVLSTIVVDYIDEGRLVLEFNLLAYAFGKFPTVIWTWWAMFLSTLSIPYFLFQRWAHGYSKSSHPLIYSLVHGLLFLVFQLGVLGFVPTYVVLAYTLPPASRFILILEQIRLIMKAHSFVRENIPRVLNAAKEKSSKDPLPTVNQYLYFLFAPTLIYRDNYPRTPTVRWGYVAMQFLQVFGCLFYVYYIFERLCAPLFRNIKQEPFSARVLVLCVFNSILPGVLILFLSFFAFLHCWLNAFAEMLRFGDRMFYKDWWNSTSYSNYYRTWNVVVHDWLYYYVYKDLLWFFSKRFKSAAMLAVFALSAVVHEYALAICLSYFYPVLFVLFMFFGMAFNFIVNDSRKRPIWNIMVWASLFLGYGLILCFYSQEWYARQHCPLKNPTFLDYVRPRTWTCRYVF
# Rattus norvegicus [8] = test: Compound was evaluated for the hypolipidemic activity at 20 mg/kg per day orally for 14 days on protein content in rat HDL; format: functional; conditions: route oral
# How it was run: (§3)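 Male Sprague–Dawley rats (~300 g) were dosed orally each day. Blood was drawn from the abdominal vein. Lipoprotein fractions (chylomicron, VLDL, LDL, HDL) were separated by the Hatch–Lees and Havel methods. Each fraction was assayed for cholesterol, triglyceride (enzymatic kit), neutral lipids, phospholipids and Lowry protein. Values are % of 1% CMC vehicle control, N = 6.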
# Rattus norvegicus [9] = test: Compound was evaluated for the hypolipidemic activity at 20 mg/kg per day orally for 14 days on cholesterol content in rat VLDL; format: functional; conditions: route oral; how it was run: as §3
# Rattus norvegicus [10] = test: Compound was evaluated for the hypolipidemic activity at 20 mg/kg per day orally for 14 days on triglycerides content in rat LDL; format: functional; conditions: route oral; how it was run: as §3
# Rattus norvegicus [11] = test: Compound was evaluated for the hypolipidemic activity at 20 mg/kg per day orally for 14 days on cholesterol content in rat small intestine.; format: functional; conditions: route oral; how it was run: as §1
# Mus musculus [12] = test: Hypolipidemic activity in CF1 male mice at a dose of 20 mg/kg per day, serum cholesterol measured on the 9th day; format: functional
# How it was run: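 CF1 male mice (~30 g) were given 20 mg/kg per day ip at 11:00 a.m.; N = 6 per group. Tail-vein serum was collected in nonheparinized microcapillaries. Cholesterol was measured on days 9 and 16 by modified Liebermann–Burchard on duplicate 25 µL samples. Triglyceride was measured on day 16 in a separate group, duplicate 50 µL. Values are % control ± SD; Student's t test.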
structure (smiles),measurement,setting,value
COc1ccc(C2C(=O)c3ccccc3C2=O)cc1 [ANISINDIONE],Control,Rattus norvegicus [1],98%
same,Control,Rattus norvegicus [2],187%
same,Control,Mus musculus [3],11%
same,Control,[4],126%
same,Control,[5],109%
same,Control,Mus musculus [6],67%
same,Control,[7],42%
same,Control,Rattus norvegicus [8],107%
same,Control,Rattus norvegicus [9],88%
same,Control,Rattus norvegicus [10],40%
same,Control,Rattus norvegicus [11],87%
same,"Serum cholesterol, % of control",Mus musculus [12],58%
